Measured values taken from ChEMBL document CHEMBL1139423, “Stress-driven discovery of metabolites from the phytopathogenic fungus Leptosphaeria maculans: structure and activity of leptomaculins A-E” (2008).
Activity calls are given as the source filed them. The rule behind the calls is not given here.

Experiments:
[1] = tested on: Brassica napus; experiment: Stress inducing elicitor activity in Brassica napus cv. Wester assessed as induction of phytoalexins production; assay type: functional, organism-based
Summary of the method: (§1)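 Test solutions applied to leaves of whole plants. Plants were grown in a growth chamber at 24 ± 2 °C on a 16 h light / 8 h dark cycle. Treated plants were incubated in a growth cabinet. Control leaves received MeOH/H2O (1:1). Elicitation was scored by HPLC-DAD of leaf extracts as phytoalexins absent from control plants. Assays were run in triplicate, at least twice.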

[2] = tested on: Brassica juncea; experiment: Stress inducing elicitor activity in Brassica juncea cv. Cutlass assessed as induction of phytoalexins production; assay type: functional, organism-based; summary of the method: as §1
[3] = tested on: Brassica juncea; experiment: Stress inducing elicitor activity in Brassica juncea cv. Cutlass; assay type: functional, organism-based; summary of the method: as §1
[4] = tested on: Brassica napus; experiment: Stress inducing elicitor activity in Brassica napus cv. Wester; assay type: functional, organism-based; summary of the method: as §1
[5] = tested on: Brassica juncea; experiment: Induction necrosis on leaves of Brassica juncea cv. Cutlass at 0.5 mM; assay type: functional, organism-based
[6] = tested on: Brassica napus; experiment: Induction necrosis on leaves of Brassica napus cv. Wester at 0.5 mM; assay type: functional, organism-based
[7] = tested on: Brassica juncea; experiment: Stress inducing elicitor activity in Brassica juncea cv. Cutlass assessed as increase in indolyl-3-acetonitrile levels relative to control; assay type: functional
Summary of the method: (§2)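 Test solutions applied to leaves of whole plants (B. juncea cv. Cutlass, B. napus cv. Westar) grown in a growth chamber at 24 ± 2 °C with 16 h light / 8 h dark; plants then incubated in a growth cabinet. Leaf extracts analysed by HPLC-DAD for phytoalexins and indolyl stress metabolites against controls treated with MeOH/H2O (1:1). Run in triplicate, at least twice.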

[8] = tested on: Brassica napus; experiment: Stress inducing elicitor activity in Brassica napus cv. Wester assessed as increase in 1-methoxyindolyl-3-acetonitrile levels relative to control; assay type: functional; summary of the method: as §2
[9] = tested on: Brassica napus; experiment: Stress inducing elicitor activity in Brassica napus cv. Wester assessed as increase in indolyl-3-acetonitrile levels relative to control; assay type: functional; summary of the method: as §2
[10] = tested on: Brassica napus; experiment: Stress inducing elicitor activity in Brassica napus cv. Wester assessed as induction of spirobrassinin production at 1 mM; assay type: functional, organism-based; summary of the method: as §2
[11] = tested on: Brassica juncea; experiment: Stress inducing elicitor activity in Brassica juncea cv. Cutlass as induction of spirobrassinin production at 1 mM; assay type: functional, organism-based; summary of the method: as §1
[12] = tested on: Brassica juncea; experiment: Stress inducing elicitor activity in Brassica juncea cv. Cutlass assessed as increase in 1-methoxyindolyl-3-acetonitrile levels relative to control; assay type: functional; summary of the method: as §2
[13] = tested on: Brassica juncea; experiment: Stress inducing elicitor activity in Brassica juncea cv. Cutlass assessed as induction of spirobrassinin production at 1 mM; assay type: functional, organism-based; summary of the method: as §2
[14] = tested on: Brassica juncea; experiment: Stress inducing elicitor activity in Brassica juncea cv. Cutlass assessed as induction of spirobrassinin production at 0.5 mM; assay type: functional, organism-based; summary of the method: as §2
[15] = tested on: Brassica juncea; experiment: Stress inducing elicitor activity in Brassica juncea cv. Cutlass assessed as induction of rutalexin production at 0.5 mM; assay type: functional, organism-based; summary of the method: as §2
[16] = tested on: Brassica juncea; experiment: Stress inducing elicitor activity in Brassica juncea cv. Cutlass assessed as induction of rutalexin production at 1 mM; assay type: functional, organism-based; summary of the method: as §2
[17] = tested on: Brassica juncea; experiment: Stress inducing elicitor activity in Brassica juncea cv. Cutlass assessed as induction of brassilexin production at 0.5 mM; assay type: functional, organism-based; summary of the method: as §2
[18] = tested on: Brassica juncea; experiment: Stress inducing elicitor activity in Brassica juncea cv. Cutlass assessed as induction of cyclobrassinin production at 0.5 mM; assay type: functional, organism-based; summary of the method: as §2
[19] = tested on: Brassica juncea; experiment: Stress inducing elicitor activity in Brassica juncea cv. Cutlass assessed as induction of cyclobrassinin production at 1 mM; assay type: functional, organism-based; summary of the method: as §2
[20] = tested on: Brassica juncea; experiment: Stress inducing elicitor activity in Brassica juncea cv. Cutlass assessed as induction of brassilexin production at 1 mM; assay type: functional, organism-based; summary of the method: as §2
[21] = tested on: Brassica napus; experiment: Stress inducing elicitor activity in Brassica napus cv. Wester assessed as induction of spirobrassinin production at 0.5 mM; assay type: functional, organism-based; summary of the method: as §2

SMILES: C/C=C1/NC(=O)[C@H](C(C)C)NC(=O)[C@@H](CC(C)C)NC(=O)[C@H](CC(C)C)OC(=O)[C@H](Cc2ccccc2)OC1=O
- Activity [1]: inactive
- Activity [2]: inactive

SMILES: CC(=O)O[C@H]1[C@]2(O)C[C@]34SSSS[C@](CO)(C(=O)N3[C@@H]2C[C@]12O[C@H](C)C(C)(C)C2=O)N(C)C4=O
- Activity [3]: inactive
- Activity [4]: inactive

SMILES: CC(=O)O[C@H]1[C@]2(O)C[C@]34SSS[C@](CO)(C(=O)N3[C@@H]2C[C@]12O[C@H](C)C(C)(C)C2=O)N(C)C4=O
- Activity [3]: inactive
- Activity [4]: inactive

SMILES: CC(=O)O[C@H]1[C@]2(O)C[C@]34S[C@](CO)(C(=O)N3[C@@H]2C[C@]12O[C@H](C)C(C)(C)C2=O)N(C)C4=O
- Activity [3]: inactive
- Activity [5]: Active
- Activity [4]: inactive
- Activity [6]: Active

SMILES: CC(C)=CCOc1ccc(C[C@@H]2NC(=O)[C@H](CO)NC2=O)cc1
- Activity [1]: inactive
- Activity [2]: inactive

SMILES: C[C@H]1O[C@]2(C[C@H]3N4C(=O)[C@@]5(CO)SS[C@]4(C[C@@]3(O)[C@@H]2O)C(=O)N5C)C(=O)C1(C)C [DEACETYLSIRODESMIN PL]
- fold change (FC) [7]: 8
- Activity [5]: Active
- fold change (FC) [8]: 8
- fold change (FC) [9]: 8
- Activity [10]: Active
- Activity [6]: Active
- Activity [11]: Active
- fold change (FC) [12]: 8

SMILES: CC(=O)O[C@H]1[C@]2(O)C[C@]34SS[C@](CO)(C(=O)N3[C@@H]2C[C@]12O[C@H](C)C(C)(C)C2=O)N(C)C4=O [SIRODESMIN PL]
- Activity [13]: Active
- fold change (FC) [7]: 8
- Activity [5]: Active
- Activity [14]: Active
- fold change (FC) [8]: 8
- Activity [15]: Active
- fold change (FC) [9]: 8
- Activity [16]: Active
- Activity [10]: Active
- Activity [17]: Active
- Activity [18]: Active
- Activity [19]: Active
- Activity [20]: Active
- Activity [6]: Active
- fold change (FC) [12]: 8
- Activity [21]: Active
